This series deals with MS2 coat protein. The series is described as follows: apparent Kd, MS2 coat protein; higher = weaker binding; RNA-MaP array; FMN 200 µM where present. A digest of the protocol: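 Each design was made on Illumina sequencing-chip clusters by stalled E. coli RNA polymerase and titrated with SNAP-549-labelled MS2 coat protein from 0.7 or 1.5 nM, doubling to 3 µM, in the absence and then the presence of constant ligand. The buffer was 100 mM Tris-HCl pH 7.5, 80 mM KCl, 4 mM MgCl2, BSA, DTT, yeast tRNA and Tween-20. The apparent Kd is the median of filtered per-cluster fits of binding curves, with green signal normalised to red-channel RNA signal and control-cluster median Fmax.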

[1] abbreviates: designed as: OFF switch for flavin mononucleotide, no ligand.
Setting [2] is: ligand present: flavin mononucleotide, designed as: OFF switch for flavin mononucleotide.
Where [3] appears, read: designed as: ON switch for flavin mononucleotide, no ligand.
[4] abbreviates: ligand present: flavin mononucleotide, designed as: ON switch for flavin mononucleotide.

In the case of “GGAUGACAAAGUCAUCCAAAUCGAACAUGAGGAUCACCCAUGUAGGAUAUCCUACUCAAAGAGUAGGAGAAGGACAUGUGCUUU”, the “apparent Kd” value reads like this: under setting [1], 53.1 nM; under setting [2], 178 nM.

Turning to “AUAUCUCUAUUAGUUCCAAUACGAACAUGAGGAUCACCCAUGUAGGAUAUGCUAGAAGUUGUGUUGCAGAAGGACAUGUACCUU”, the “apparent Kd” value by setting is: under setting [1], 11.7 nM; under setting [2], 25.8 nM.

As for “AGAUAACAUGAGGAUCACCCAUGUGAGGAUAUUUACCCAAGAGCUUCGGCUCUCAGGUGGAGAAGGCACGUUGA”, the “apparent Kd” value came out at 51.3 nM under setting [1] and 76.8 nM under setting [2].

“UCAAUAUAUCAGGAUAUGACUUUUUGUGUUAAGUCAGAAGGGAUAACAUGAGGAUCACCCAUGUGAUAUAGUGA”: the “apparent Kd” value was 52 nM under setting [1] and 58.9 nM under setting [2].

Regarding “AAAUUUAACGAAGGAUAUGGAUACAUGAGGAUCACCCAUGUAUAUUUUGUGAUCUUGUUUAAGAUCCAGAAGGUCGUAUACAUA”, the “apparent Kd” value reads like this: under setting [1], 24 nM; under setting [2], 56.1 nM.

As to “AAUACUACAGGAUAUACAUGGGUGAUCCUCAUGUCCCUUCUACAUGAGGAUCACCCAUGUAGAAGGGUAGUACA”, the “apparent Kd” value under setting [1] is 13.4 nM and the “apparent Kd” value under setting [2] came out at 8.3 nM.

As to “UUCGUGUAAGGAUAUACGACCCAUCCCAUUGGGAUGGGCACGUAGAAGGUACAUGAGGAUCACCCAUGUGCUCC”, the “apparent Kd” value is, setting by setting: under setting [1], 26.8 nM; under setting [2], 167 nM.

For “UUAUUAUAUGUAGGAUAUGCAUAUUAUUAUUAUGCAGAAGGACAUGAGGAUCACCCAUGUAUAUUAUUAUUAUAUAUUGUAUAU”, the “apparent Kd” value is 27.8 nM under setting [1] and 43.2 nM under setting [2].

For the sequence “ACAUGAGGAUCACCCAUGUUUGCAUAGGAUAUUGAGGAUUAGGGAUGUUUUUUUGGAUUUGCCCACAAGAAGGAUGUAUGUUUU”, the “apparent Kd” value under setting [3] is 8.56 nM and the “apparent Kd” value under setting [4] is 7.96 nM.

“UUCGGCGCAGGAUAUGCAGUUCUGUGUUGAAUCGGCGCGGGACAUGAGGAUCACCCAUGUAGAAGGGUGUUGGG”: the “apparent Kd” value was 374 nM under setting [1] and 239 nM under setting [2].

“ACAGAGCCUGACAUGAGGAUCACCCAUGUUAGAUUGUUAUGUCAGGAUAUUGUCUAGCAACUAGACAAGAAGGGACGCUCUGUG”: the “apparent Kd” value under setting [3] was determined as 71.2 nM and the “apparent Kd” value under setting [4] amounted to 8.88 nM.

For “AAAUUUAACGAAGGAUAUGCUGACAUGAGGAUCACCCAUGUGUGCCUUGUGUUGCUGAAACGGGAGCAGAAGGUCGUAUACAUA”, the “apparent Kd” value under setting [1] turned out to be 694 nM and the “apparent Kd” value under setting [2] was found to be 1180 nM.

As to “AGAAAGGUAGGAUAUACGAAAAAAAAGGGUAGAAAAAAAACACAUGAGGAUCACCCAUGUAGAAGGACCAAAGA”, the “apparent Kd” value runs as follows: under setting [1], 28.9 nM; under setting [2], 96.6 nM.

For the sequence “GGAUAGGACAGAGGAUAUACGUGCUAGAAAUACUAGCAAAAUUUCCUCACAUGAGGAUCACCCAUGUAGAAGGCUGUCCUAUCG”, the “apparent Kd” value reads like this: under setting [1], 14.5 nM; under setting [2], 542 nM.

Take “GGCAGACAUGAGGAUCACCCAUGUGAGGAUAUCGUCAUAGAUGCAAAAGCAUCUAUGACGAGAAGGUACAUGCC”: the “apparent Kd” value is, setting by setting: under setting [1], 23.2 nM; under setting [2], 19.2 nM.

For the sequence “GAUUAAUGCAAGGAUAUGCUAUUAUUUUAUUUUGCAGAAGGUGCAACAUGAGGAUCACCCAUGUUGGAGGGUAU”, the “apparent Kd” value was 19.8 nM under setting [1] and 29.8 nM under setting [2].

With “UUUUUACUUGCAGGAUAUGGAGACAUGAGGAUCACCCAUGUAUGAUAAGCUAAAUUAUGCUGUGGCCAGAAGGGUAUUGUUCUU”, the “apparent Kd” value runs as follows: under setting [3], 72 nM; under setting [4], 52.9 nM.

“CGUCCGUGGGUAGUGAUCGUACAUGAGGAUCACCCAUGUGAGAAGGAUAUGCAUGCACGCGGACAGCAGAAGGUCUCACAACAA”: the “apparent Kd” value runs as follows: under setting [1], 133 nM; under setting [2], 429 nM.

Turning to “GGUACCAUCACAGGAUAUGCUUUCCUUUGGGAAGCAGAAGGGUGUAACAUGAGGAUCACCCAUGUGGUGCCAGGGCGUGAGCCC”, the “apparent Kd” value under setting [3] stood at 470 nM and the “apparent Kd” value under setting [4] is 42.6 nM.

For “CUUUAGUGAGGAUAUCAGUAGUAAUACAAUAGUAUUAUUACUGAGAAGGCACAUGAGGAUCACCCAUGUUCCUC”, the “apparent Kd” value by setting is: under setting [1], 29.4 nM; under setting [2], 120 nM.

For “GCUGGUCGAGGAUAUAUAUGACGUGCUUCGGCACGAAGGUCACAUGAGGAUCACCCAUGUAGAAGGCGACCAGC”, the “apparent Kd” value is, setting by setting: under setting [1], 56.4 nM; under setting [2], 390 nM.

Take “ACGGUUUACCAGAAGGACAUGAGGAUCACCCAUGUAGGAUAUGGGAAGUUGGUCUCCUUCAAAUAAGGCCCUCAGAGCUUCAAA”: the “apparent Kd” value amounted to 446 nM under setting [3] and 31.2 nM under setting [4].

Consider “GACAGUGCUAAUAAAUAAGAUCUACAUGAGGAUCACCCAUGUAAGGAUAUCGUCAGGAAUACUGACGAGAAGGUACAUGCACUG”, for which the “apparent Kd” value is, setting by setting: under setting [1], 15.4 nM; under setting [2], 26.2 nM.

On to “CGCUCAAGAGAGAAGGAUAGAGUCAGAAGGCGUUACAUGAGGAUCACCCAUGUUUUGUAUAGUAACGAGGAUAUGAAAUGAGCG”, for which the “apparent Kd” value under setting [1] turned out to be 19.7 nM and the “apparent Kd” value under setting [2] came out at 15 nM.

For the sequence “UCACAGUGUCGUUAUCCGUAGCGAACAUGAGGAUCACCCAUGUAGGAUAUGUUAUUAAACUAAUAACAGAAGGACGUUGGUCGG”, the “apparent Kd” value reads like this: under setting [1], 36.7 nM; under setting [2], 220 nM.

“AUGAGGGAAGUAGGAUAUGAUCAAGACAUGAGGAUCACCCAUGUAAUGAGGGUGUGUGUCUUUGUUCAGAAGGACUUGUGUCAA”: the “apparent Kd” value by setting is: under setting [1], 46.4 nM; under setting [2], 52.6 nM.

Regarding “UAUGUUUUUGUGAGGAUAUACUUUGUUUGGUCGUAGUAGAAGGCACAUGAGGAUCACCCAUGUAGAUUUUUGGU”, the “apparent Kd” value by setting is: under setting [1], 22.8 nM; under setting [2], 40.4 nM.

Regarding “AAAAGUUUGGAGGAUAUCCAUCCAAACGGAUAAGGAGAAGGCCGGACAUGAGGAUCACCCAUGUGAUUAGGUUA”, the “apparent Kd” value under setting [1] stood at 14.2 nM and the “apparent Kd” value under setting [2] came out at 24.8 nM.

As to “GUGCAUACGUGAGGAUAUGUAUUAGAUAGUGGUACAGAAGGCAUGUCAGAUGACAUGAGGAUCACCCAUGUUGGCACAAUGCGC”, the “apparent Kd” value is, setting by setting: under setting [3], 137 nM; under setting [4], 30.5 nM.

With “AAAAGGUUAGGAUAUGCGUGGAAAAAGUGUAUCUAAAAAAAACAUGAGGAUCACCCAUGUAGAAGGGACUUAAA”, the “apparent Kd” value under setting [1] is 45.3 nM and the “apparent Kd” value under setting [2] was 44 nM.

For “GCAAUGUAAGGAUAUUCGGAGUCCUGCCGGGCAGGUAGGUUGGAGAAGGUACAUGAGGAUCACCCAUGUGAGCC”, the “apparent Kd” value runs as follows: under setting [1], 48.6 nM; under setting [2], 170 nM.

Take “CCGGAAACGGGUAGCCUGACAUGAGGAUCACCCAUGUGAACCGAGGAUAUGGAUCCUAAUUGGAUCCAGAAGGUGGCAGGCUAC”: the “apparent Kd” value by setting is: under setting [3], 681 nM; under setting [4], 245 nM.

For the sequence “AAUAACAGAGGAUAUACUAUUUUAUGUGUUUGUUAUUUUGAACAUGAGGAUCACCCAUGUAGAAGGCUGAUUAA”, the “apparent Kd” value came to 44.4 nM under setting [1] and 43.9 nM under setting [2].

Take “UAUAUAUAGUAAGGAUAUGUAAUUAAUUUAUAAACAGAAGGUACUGACAUGAGGAUCACCCAUGUUUUAGUGUGGGCAUGUAGA”: the “apparent Kd” value runs as follows: under setting [1], 95.3 nM; under setting [2], 155 nM.

“AAGUAGUGAGGAUAUACAUGGAUAUACAUUCAUGUGGACCUACAUGAGGAUCACCCAUGUAGAAGGCACUAAUA”: the “apparent Kd” value came to 33.8 nM under setting [1] and 28.6 nM under setting [2].

For the sequence “GCCUCACAUGAGGAUCACCCAUGUCAGGAUAUCUCGUGCGCAGUAAUUAUCUGGCUAAAGAGAAGGGACAUUAA”, the “apparent Kd” value under setting [1] turned out to be 47 nM and the “apparent Kd” value under setting [2] was determined as 99 nM.

For the sequence “UCUUUGUGAGGAUAUCAGUAGUAAAUAAAUAAAAUUACUACUGAGAAGGCACAUGAGGAUCACCCAUGUUCCUU”, the “apparent Kd” value was determined as 12.1 nM under setting [1] and 24.4 nM under setting [2].

Source of the values: the EternaBench riboswitch data.
